Measurements: publication PMC3594512 (Bioorganic & medicinal chemistry, 2013)
Entries after “also recorded” stand apart in the source; their conditions may differ.

Experiments:
F-TAR RNA = experiment: TentaGel bead fluorescence assay with F-TAR RNA; assay type: binding; conditions: peptide on TentaGel beads, fluorescence microscopy
[1] = test system: F-18S RNA (human A-site rRNA); experiment: TentaGel bead fluorescence assay with F-18S RNA; assay type: binding; conditions: peptide on TentaGel beads; fluorescence microscopy
Summary of the method: (§1)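 Peptide beads were washed free of DMF, blocked 3 h in SuperBlock (PBS, 0.05% Tween-20) and rinsed with water. About 10–12 beads were shaken with fluorescent probe for 24 h at 4 °C, with fresh probe added for repeated cycles. Beads were then water-washed and viewed by fluorescence microscopy. Peptide-free beads set background. Labelled RNAs were gel-purified (20% denaturing PAGE), stored in 10 mM HEPES pH 7.4 and renatured.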

[2] = TentaGel bead control with free fluorescein; assay type: binding; conditions: peptide on TentaGel beads; fluorescence microscopy
Summary of the method: as §1

H69 RNA = conditions: relative to NQVANHQ-NH2 (1:1), ref [15b]; cited from earlier work
human H69 = conditions: relative to NQVANHQ-NH2; due to non-specific binding, ref [15b]; cited from earlier work
[3] = test system: F-H69 (fluorescein-labeled Ψm^3ΨΨ); experiment: Quantum dot; assay type: binding, E. coli; conditions: Qdot analysis; 1 nM F-H69, 1 nM Qdot 655, 16 h at 4 °C
Summary of the method: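 F-H69 was pre-incubated 1 h at 4 °C with anti-fluorescein Qdot 655, then with beads 16 h at 4 °C. Washes: PBS, SuperBlock, then 0.005% TX-100. Per-bead Qdot (em 655 nm) and fluorescein (em 521 nm) pixel intensities (1–255) taken at predefined exposures. Peptide-free beads served as control.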

Substance | on-bead interaction with F-TAR RNA (F-TAR RNA) | on-bead interaction with F-TAR RNA (F-TAR RNA; listed as STYSTVS) | on-bead interaction with F-18S RNA [1] | on-bead interaction with free fluorescein [2] | stoichiometry with H69 (H69 RNA) | selectivity with human H69 (human H69) | bead intensity compared with STYTSVS beads [3]
STYTSVS | with the exception those containing STYTSVS and F-TAR RNA | showed interaction | do not show any fluorescence | do not show any fluorescence | – | – | –
neomycin | – | – | – | – | higher stoichiometries | lower selectivity with human H69 | –
NQVANHQ | did not show any interaction; also recorded: do not show any fluorescence | – | did not show any interaction; also recorded: do not show any fluorescence | do not show any fluorescence | – | – | higher than STYTSVS beads
